The values that follow come from PubChem BioAssay.

Activity calls are given as the source filed them.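 The calls were made as follows, unless noted: active = current rise at least 3 SD above the untreated control mean in each of two repeat wells; inactive = the rest.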

A short description of experiment [1]: nonspecific flux increase, KCNQ1-free cells – parental CHO cells, counter-screen for KCNQ1 potentiator project (AID 493006;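 active = duplicate-averaged activation above buffer control mean plus 5 SD of those controls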;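 as to activation: fluorescence ratio of max minus min over baseline after K+ and Tl+ depolarization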). To be noted: parental CHO-K1 cells, FluxOR thallium flux, at 10 µM; hits give high values. The gist of the method:
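Material: parental CHO-K1 cells, FluxOR dye-loaded; Also added: Potassium/thallium depolarization pulse; Schedule: overnight 37 °C plating, 90 min dye, 20 min dark compound; Signal: kinetic FluxOR fluorescence, 10 s baseline, 110 s after stimulus.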
(In general: A counterscreen serves to expose hits that act by an unwanted route or on another target.)

Experiment [2] has as its target Potassium voltage-gated channel subfamily KQT member 1 (Homo sapiens) (UniProt P51787). The experiment in a line: enhancement of KCNQ1 channel thallium flux – FluxOR thallium flux, CHO cells, duplicates, confirmation (AID 493007;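 active = potentiation averaged over duplicate wells exceeding buffer-only control mean by more than 3 SD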;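 as to outcome: cells depolarized by a potassium plus thallium sulfate stimulus after compound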). To be noted: KCNQ1 cell line, FluxOR thallium flux fluorescence, at 10 µM; hits give high values, % of reference activator effect, buffer zero. The gist of the method:
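System: KCNQ1-expressing CHO cell line; technique: kinetic thallium influx fluorescence with FluxOR dye, 10 s baseline, 110 s post-stimulus; timing: dye 90 min then compound 20 min, both at room temperature; controls: buffer-only wells as 0% and R-L3 activator as 100%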

For experiment [3], the target named is Potassium voltage-gated channel subfamily KQT member 2 (Rattus norvegicus) (UniProt O88943). In words: KCNQ2 thallium flux enhancement – KCNQ2-CHO-K1 cells, selectivity assay for KCNQ1 potentiator project (AID 493009;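 active = mean duplicate potentiation above the buffer control mean plus 5 SD of buffer wells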;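 also: assay conditions were tuned for KCNQ1 rather than KCNQ2 modulators; signal is max minus min fluorescence divided by baseline after thallium stimulus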). The following applies: FluxOR thallium flux fluorescence, at 10 µM; hits give high values, scaled: buffer 0, activator control 100.
In experiment [4] the target is Potassium voltage-gated channel subfamily KQT member 1 (Homo sapiens) (UniProt P51787). The experiment in a line: KCNQ1 activators by electrophysiology – IonWorks patch clamp, KCNQ1-CHO cells, orthogonal assay for KCNQ1 potentiator project, confirmation (AID 493184). To be noted: automated patch clamp current, at 10 µM; hits give high values. The gist of the method:
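Test system: KCNQ1-expressing CHO cells. Medium: pH 7.4 external bath. Probe or stimulus: voltage step from -90 mV holding to +40 mV, 2,000 ms. Compound: 10 µM final, single point. Detection: automated perforated-patch electrophysiology. Read-out: percent current increase versus pre-compound level. Repeats: two replicates.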
A general note: In patch-clamp work, channel activity is measured electrically.

Sequence of Potassium voltage-gated channel subfamily KQT member 1 (Homo sapiens) (P51787 whole entry, looked up): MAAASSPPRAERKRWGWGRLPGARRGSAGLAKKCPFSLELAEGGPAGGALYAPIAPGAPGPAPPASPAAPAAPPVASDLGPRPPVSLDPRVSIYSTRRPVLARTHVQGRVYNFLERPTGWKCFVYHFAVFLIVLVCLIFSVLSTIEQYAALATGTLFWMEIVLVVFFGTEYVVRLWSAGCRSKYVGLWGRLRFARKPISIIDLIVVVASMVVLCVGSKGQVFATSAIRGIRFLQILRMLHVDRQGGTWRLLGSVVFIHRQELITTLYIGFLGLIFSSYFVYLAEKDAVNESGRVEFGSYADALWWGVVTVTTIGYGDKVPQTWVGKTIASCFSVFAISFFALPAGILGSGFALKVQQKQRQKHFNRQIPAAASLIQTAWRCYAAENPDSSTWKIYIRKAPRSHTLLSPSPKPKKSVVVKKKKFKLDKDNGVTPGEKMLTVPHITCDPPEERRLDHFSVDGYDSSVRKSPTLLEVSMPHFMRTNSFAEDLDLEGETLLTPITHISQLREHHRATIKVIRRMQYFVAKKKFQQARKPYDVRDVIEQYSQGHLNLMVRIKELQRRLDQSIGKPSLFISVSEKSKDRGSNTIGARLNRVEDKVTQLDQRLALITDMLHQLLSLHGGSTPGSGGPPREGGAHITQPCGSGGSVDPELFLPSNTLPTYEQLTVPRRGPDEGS
Sequence of Potassium voltage-gated channel subfamily KQT member 2 (Rattus norvegicus) (O88943 whole entry, looked up): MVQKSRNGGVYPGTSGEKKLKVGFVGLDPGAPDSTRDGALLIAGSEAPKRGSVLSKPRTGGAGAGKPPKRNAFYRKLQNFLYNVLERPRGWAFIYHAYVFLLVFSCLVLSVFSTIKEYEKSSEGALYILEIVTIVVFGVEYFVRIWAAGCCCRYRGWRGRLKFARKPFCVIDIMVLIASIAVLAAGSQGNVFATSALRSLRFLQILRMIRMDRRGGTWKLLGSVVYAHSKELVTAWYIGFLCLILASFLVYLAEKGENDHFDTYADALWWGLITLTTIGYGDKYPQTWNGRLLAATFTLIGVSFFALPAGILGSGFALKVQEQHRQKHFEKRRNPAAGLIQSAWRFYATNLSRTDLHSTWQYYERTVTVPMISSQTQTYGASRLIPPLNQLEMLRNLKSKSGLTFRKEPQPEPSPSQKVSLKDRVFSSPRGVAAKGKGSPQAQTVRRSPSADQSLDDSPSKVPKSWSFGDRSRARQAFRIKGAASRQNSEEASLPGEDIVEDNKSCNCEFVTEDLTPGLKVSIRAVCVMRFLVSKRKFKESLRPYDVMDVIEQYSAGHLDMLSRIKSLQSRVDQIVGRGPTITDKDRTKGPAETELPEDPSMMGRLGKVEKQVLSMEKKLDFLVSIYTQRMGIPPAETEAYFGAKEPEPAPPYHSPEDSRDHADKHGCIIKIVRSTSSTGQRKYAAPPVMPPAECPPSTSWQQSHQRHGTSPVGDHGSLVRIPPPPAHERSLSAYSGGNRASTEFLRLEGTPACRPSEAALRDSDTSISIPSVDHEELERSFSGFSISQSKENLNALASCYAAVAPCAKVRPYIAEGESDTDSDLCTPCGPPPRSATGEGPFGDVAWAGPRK

In the case of `Oc1[nH]c2ccc(Br)cc2c1N=NC(=S)NCC1CCCO1` (stereo not given), the activation in experiment [1] was 182% (active). The potentiation in experiment [2] was 37.5% (active); in experiment [3] it was 204% (active). Also, the outcome in experiment [4] was inactive.
Regarding `Cc1cc(C)cc(NC(=O)C(Sc2ncnc3ccccc23)c2ccccc2)c1` (stereo not given), the result in experiment [1], in experiment [2], in experiment [3] and in experiment [4] was inactive.
Turning to `CC1=NN(C(=O)c2csc(C)c2C)C(O)(C(F)(F)F)C1` (stereo not given), the outcome in experiment [1], in experiment [2], in experiment [3] and in experiment [4] was inactive.
Turning to `Fc1ccc(-c2csc(NC(=S)Nc3ccccc3)n2)cc1`, the activation in experiment [1] was 153% (active). In addition, the potentiation in experiment [2] is 52.5% (active); in experiment [3] it was 154% (active). In addition, the result in experiment [4] was inactive.
Regarding `Cc1cc(C(=O)NN)n[nH]1`, the result in experiment [1], in experiment [2], in experiment [3] and in experiment [4] was inactive.
As to `CCN(CC)c1ccc(Nc2cc3n(c(=O)n2)CCc2cc(OC)c(OC)cc2-3)cc1`, the outcome in experiment [1], in experiment [2], in experiment [3] and in experiment [4] was inactive.
On to `CC(NC(=O)c1ccncc1)C(C)(C)C` (stereo not given), for which the result in experiment [1], in experiment [2], in experiment [3] and in experiment [4] was inactive.
On to `Cc1cc(NC(c2cccnc2)c2c(C)[nH]c3ccccc23)no1` (stereo not given), for which the outcome in experiment [1], in experiment [2], in experiment [3] and in experiment [4] was inactive.
Take `CCc1ccc2nc(NC(=O)c3cc(C)on3)sc2c1`: the activation in experiment [1] is 157% (active). In addition, the potentiation in experiment [2] was 55% (active); in experiment [3], 151% (active). Also, in experiment [4], the outcome was inactive.
The matching figures for `COC(=O)c1ccc(NC(=S)NC(=O)c2cc(-c3ccccc3)nc3ccccc23)cc1`: 174% (active), 37% (active), 178% (active) and “inactive”.
In the same order, the values of `COc1ccc(/C=C2/SC(=S)N(NS(=O)(=O)c3ccccc3)C2=O)cc1` are 195% (active), 84.5% (active), 180% (active) and “inactive”.
In the same order, the values of `S=c1nc[nH]c2c1sc1nc(-c3ccccc3)c3c(c12)CCCC3` are 456% (active), 328% (active), 499% (active) and “inactive”.
As for `Oc1cccc2ccc(Nc3ccccn3)nc12`, the outcome in experiment [1], in experiment [2], in experiment [3] and in experiment [4] was inactive.
As to `Cc1cc(C)nc(N(C#N)CC(=O)c2ccccc2)n1`, the result in experiment [1], in experiment [2], in experiment [3] and in experiment [4] was inactive.
For the compound `O=C(COC(=O)C1C2CC3OC(=O)C1C3C2)Nc1ccc(Cl)cc1` (stereo not given), the result in experiment [1], in experiment [2], in experiment [3] and in experiment [4] was inactive.
Turning to `COc1cnc(-c2ccccn2)nc1Oc1ccccc1Cl`, the outcome in experiment [1], in experiment [2], in experiment [3] and in experiment [4] was inactive.
For `CN1c2ccccc2C(O)=C(C(=S)Nc2ccc(Cl)cc2)S1(=O)=O`, the activation in experiment [1] is 139% (active). The result in experiment [2] and in experiment [4] was inactive. In experiment [3], the potentiation is 146% (active).
As for `CC1CN(c2nc(-c3ccc(Br)cc3)nnc2-c2ccccc2)CC(C)N1` (stereo not given), the outcome in experiment [1], in experiment [2], in experiment [3] and in experiment [4] was inactive.
With `Cc1ccc(Cn2c(SCC(=O)N3CC(=O)Nc4ccccc43)nc3ccccc3c2=O)cc1`, the result in experiment [1], in experiment [2], in experiment [3] and in experiment [4] was inactive.
For the compound `O=C(NN=C1CCCCCC1)c1cc(-c2ccccc2)nc2ccccc12`, the outcome in experiment [1], in experiment [2], in experiment [3] and in experiment [4] was inactive.
Consider `O=C(Nc1nc(=O)c2ccccc2s1)c1ccc(F)cc1`, for which the result in experiment [1], in experiment [2] and in experiment [4] was inactive. In experiment [3], the potentiation is 152% (active).
In the case of `CC(=O)c1cc2c(cc1NC(=O)CN1Cc3ccccc3C1=O)OCO2`, the outcome in experiment [1], in experiment [2], in experiment [3] and in experiment [4] was inactive.
Take `O=C1OCCC1Sc1nc2ccccc2c(=O)n1Cc1ccc(F)cc1` (stereo not given): the activation in experiment [1] was 158% (active). Moreover, the potentiation in experiment [2] was 44% (active); in experiment [3] it was 169% (active). Also, the result in experiment [4] was inactive.
For the compound `CNCc1ccccc1Sc1cccc2ccccc12`, the outcome in experiment [1], in experiment [2], in experiment [3] and in experiment [4] was inactive.
As for `COc1ccc2nc(/N=C/c3c(C)[nH]n(-c4ccc(C)cc4)c3=O)sc2c1`, the activation in experiment [1] is 340% (active). The potentiation in experiment [2] was 273% (active); in experiment [3], 518% (active). The outcome in experiment [4] was inactive.
Regarding `CSc1ccc(/C=N/n2c(Cc3ccc(Br)cc3)n[nH]c2=S)cc1`, the outcome in experiment [1] and in experiment [4] was inactive. The potentiation is 174% (active) in experiment [2] and 168% (active) in experiment [3].
As to `COc1ccc(NC(=O)CC2C(=O)N(c3ccc(Cl)cc3)C(=S)N2NC(=O)c2cccc(F)c2)cc1` (stereo not given), the result in experiment [1], in experiment [2], in experiment [3] and in experiment [4] was inactive.
Regarding `CN1CCC(Oc2ccccc2Sc2ccc(C(F)(F)F)cc2)CC1`, the outcome in experiment [1], in experiment [2], in experiment [3] and in experiment [4] was inactive.
`COc1ccc(N2CCN(C(=S)NC(=O)c3cccs3)CC2)c([N+](=O)[O-])c1`: in experiment [1], the activation was 139% (active). The potentiation is 74.5% (active) in experiment [2] and 232% (active) in experiment [3]. Moreover, the outcome in experiment [4] was inactive.
Turning to `O=C(COc1ccccc1F)Nc1c2c(nn1-c1ccccc1)CS(=O)(=O)C2`, the outcome in experiment [1], in experiment [2], in experiment [3] and in experiment [4] was inactive.
